Shown are actives, neighbours in structure and some others; about 2.2% of the full set was active somewhere.
Neddylation inh: blocks human cullin neddylation | TR-FRET cullin neddylation, biochemical | actives 0.58% (n = 360,000) | AID 651699 | inhibition, % at 25 µM | P61081+Q13564; in the data active = inhibition above about 36%
Target sequence (P61081 whole entry, looked up): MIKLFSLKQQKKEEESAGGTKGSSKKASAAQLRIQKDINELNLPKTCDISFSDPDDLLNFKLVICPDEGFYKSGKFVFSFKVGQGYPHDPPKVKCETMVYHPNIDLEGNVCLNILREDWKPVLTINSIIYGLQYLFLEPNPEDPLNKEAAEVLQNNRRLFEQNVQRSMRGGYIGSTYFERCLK
Target sequence (Q13564 whole entry, looked up): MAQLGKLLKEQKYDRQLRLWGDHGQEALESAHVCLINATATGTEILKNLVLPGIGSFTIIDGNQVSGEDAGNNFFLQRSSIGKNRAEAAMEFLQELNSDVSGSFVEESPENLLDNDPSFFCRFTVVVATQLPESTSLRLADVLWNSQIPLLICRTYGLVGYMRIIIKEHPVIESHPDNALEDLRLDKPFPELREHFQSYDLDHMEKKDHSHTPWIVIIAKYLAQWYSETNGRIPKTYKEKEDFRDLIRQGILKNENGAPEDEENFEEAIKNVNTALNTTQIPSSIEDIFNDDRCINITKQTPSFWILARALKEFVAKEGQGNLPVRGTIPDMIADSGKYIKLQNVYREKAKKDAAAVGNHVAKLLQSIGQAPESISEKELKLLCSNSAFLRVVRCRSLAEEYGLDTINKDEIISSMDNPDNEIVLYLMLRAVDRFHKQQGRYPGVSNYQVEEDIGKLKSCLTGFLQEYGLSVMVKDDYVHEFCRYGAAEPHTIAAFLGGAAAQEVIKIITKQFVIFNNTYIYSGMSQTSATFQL
HKDC1 inh: inhibitors of human hexokinase HKDC1; AID 493160; inhibition, % at 20 µM; actives 0.16% (n = 340,000); recombinant HKDC1, G6PDH/diaphorase resazurin coupled fluorescence;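 active = inhibition above about 35% when tested at 20 µM, limit read from the data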;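 also: plate controls were DMSO wells with enzyme for no effect and DMSO wells lacking enzyme for full effect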
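Test system: HK5 enzyme. Quantity: 5 µg/mL HK5 final. Reagent: glucose and ATP substrates. Schedule: 90 min reaction incubation at room temperature, dark. Technique: resazurin-to-resorufin fluorescence via G6PDH and diaphorase coupling, 525/613 nm. Control set: DMSO wells with and without enzyme mix.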
PfM18AAP inh-1: PfM18AAP enzyme inhibition. recombinant PfM18AAP, H-Glu-NHMec fluorogenic cleavage. inhibition, % at 7.35 µM. actives 1.2% (n = 290,000). AID 1822;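 active = inhibition above the campaign mean inhibition over all tested compounds plus 3 SD, cut at about 28% in these data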;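 also: 0% = plate median of test compound wells and 100% = 2 mM ZnCl2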
PfG6PD inh: PfG6PD (Plasmodium falciparum) enzyme inhibition; PfGluPho enzyme, NADPH resazurin-diaphorase fluorescence; inhibition, % at 20 µM; actives 0.78% (n = 350,000); AID 504690;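 active = inhibition reaching at least a set limit at 20 µM in the primary screen, cut at about 59% in these data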;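 also: 0% = DMSO wells with substrate and 100% = DMSO wells lacking glucose-6-phosphate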
PfM18AAP inh-2: PfM18AAP inhibition, confirmation | shares compounds with PfM18AAP inh-1 | recombinant PfM18AAP, H-Glu-NHMec fluorogenic cleavage | inhibition, % at 7.35 µM | actives 28% (n = 2,400) | AID 2170;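 active = mean inhibition over replicate wells above the hit cutoff set for the earlier primary screen, cut at about 29% in these data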;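 also: 0% = median of test compound wells and 100% = 2 mM ZnCl2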
CTSL1 counter: counter-screen for PFM18AAP inhibitors: confirmation of human cathepsin L inhibitors. purified cathepsin L1, Z-Leu-Arg-MCA fluorescence. 2,400 tested, under 10 active. shares compounds with PfM18AAP inh-1. AID 2178. inhibition, % at 5.96 µM;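 active = average inhibition across replicates above the hit cutoff set in the earlier primary screen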;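 also: 0% = median of test compound wells and 100% = Z-Phe-Ala-diazomethylketone 1 µM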
* = called active by the depositor; . = no result shown.

SMILES	Neddylation inh	HKDC1 inh	PfM18AAP inh-1	PfG6PD inh	PfM18AAP inh-2	CTSL1 counter
COc1ccc(C(c2c(C)[nH][nH]c2=O)c2c(C)[nH][nH]c2=O)cc1Br	-2	6	36*	9	15	3
Cc1ccc(NC(=S)c2ccc3ccccc3n2)c(C)c1	-2	-2	42*	56	-1	2
COc1cc(C)c(NC(=S)Nc2ccc(Cl)c(Cl)c2)cc1OC	1	1	3	14	.	.
Nc1nncn1C(=O)CCCN1C(=O)c2ccccc2C1=O	0	-2	44*	-15	47*	-12
COc1cc(C(=O)O/N=C(\N)c2ccncc2)cc(OC)c1OC	-5	-2	6	-13	.	.
CC(C)c1ccc(S(=O)(=O)Nc2ccc(O)c(Sc3ncn[nH]3)c2)cc1	4	3	58*	0	31*	-1
CCCCn1c(SCC(=O)c2ccc(O)c(O)c2)nc2ccsc2c1=O	-1	4	37*	-38	28	4
Nc1ncn(C(=O)c2ccco2)n1	2	3	45*	-13	51*	1
O=C(O)c1ccc2c(c1)C(=O)/C(=C\c1ccco1)C2=O	-15	5	42*	18	40*	-6
Cc1cc(C)nc(NS(=O)(=O)c2ccc(NC(=O)CSc3ncn[nH]3)cc2)n1	-2	-10	20	-3	.	.
O=C(CSc1nc2[nH]ncc2c(=O)[nH]1)N1CCCCC1	4	-9	34*	-3	-23	0
CCOC(=O)CSc1ncnc2c1nnn2-c1ccc(F)cc1	-12	-2	-3	-4	.	.
COc1cc(C2Nc3ccc4ncccc4c3C3=C2C(=O)CC(C)(C)C3)cc(OC)c1O (stereo unspecified)	-19	4	8	35	.	.
COc1ccccc1N(CC(=O)NCCN1CCOCC1)S(=O)(=O)c1ccccc1	-9	-3	-14	-4	.	.
CN(C)/C=C1\NC(=S)N(c2ccc(Cl)cc2)C1=O	-1	-9	67*	45	44*	2
N#CC1=C(N)OC2=C(C(=O)CCC2)C1c1ccc2c(c1)OCO2 (stereo unspecified)	-7	-2	15	19	.	.
c1ccc(-c2nc(N3CCCC3)nc3ccccc23)cc1	27	-9	0	-9	.	.
COC(=O)C1=C(O)/C(=C\c2ccc(O)c(OC)c2)N=C1C	-8	-2	55*	20	-30	-3
O=[N+]([O-])c1ccc(NNC(=S)Nc2ccccc2)cc1	-32	2	39*	51	32*	-9
COc1cc(/C=N/N2C(=O)CSC2=S)ccc1O	-12	1	33*	1	10	-1
CN(Cc1ccccc1)C(=O)c1ccc(NC(=O)Cc2ccc(NC(=O)C3CCN(C(=O)CCc4ccccc4)CC3)cc2)cc1	-22	-3	.	-18	.	.
N#Cc1c(NC(=O)CSc2ncn[nH]2)sc2c1CCCCC2	0	-2	32*	-28	-31	2
COCCNC(=S)N(CCc1c(C)[nH]c2ccccc12)Cc1cccnc1	3	-4	-13	-2	.	.
CCOC(=O)C1=C(C)NC(=S)NC1c1ccco1 (stereo unspecified)	-14	3	35*	49	-28	7
Nc1c(C(=O)Nc2ccc(Cl)cc2)sc2nc(N3CCOCC3)c3c(c12)CCCC3	-30	6	42*	44	0	0
SMILES	Neddylation inh	HKDC1 inh	PfM18AAP inh-1	PfG6PD inh	PfM18AAP inh-2	CTSL1 counter
CC(=O)N(c1ccc2oc(=O)sc2c1)S(=O)(=O)c1cccs1	-3	-32	40*	14	-23	3
CCOC(=O)C1=C(C)NC(C)=C(C(=O)OCC)C1c1ccco1	32	-2	6	4	.	.
COc1ccc(-c2nn(-c3ccccc3)cc2/C=N/Nc2cccc(C(=O)O)c2)cc1	12	1	33*	17	-25	2
O=C(CC1(O)C(=O)N(CCc2ccccc2)c2ccccc21)c1ccccn1 (stereo unspecified)	8	4	11	-4	.	.
Cc1cc(=O)[nH]c(N/N=C/c2ccc(O)c(O)c2)n1	-9	-3	45*	-26	21	8
COc1cc(/C=C2\C(=N)N3N=C(C)SC3=NC2=O)cc(Cl)c1OCCOc1ccc(NC(C)=O)cc1	-1	15	1	-15	.	.
COc1ccc(/C=N\NC(=O)c2cc(O)c(O)c(O)c2)cc1COc1ccc(C(=O)OCC(C)C)cc1	-1	2	32*	24	-7	-1
Cc1nc(NC(=O)CN2CCC(O)(c3ccc(F)cc3)CC2)sc1C	-2	-2	-2	-25	.	.
O=S(=O)(NNc1nccc(C(F)(F)F)n1)c1cccc(Cl)c1Cl	-7	-1	56*	57	14	6
CC(C)C(=O)N(c1ccc2oc(=O)sc2c1)S(=O)(=O)c1cccs1	6	-31	37*	-8	-10	2
O=C(NCCC1CCCC1)c1cccs1	11	-6	53*	6	-39	-10
O=C(Nc1cccc(OC(=O)c2ccc(Br)o2)c1)c1ccccc1	-5	-1	-5	14	.	.
Cc1cc(C)nc(NS(=O)(=O)c2ccc(N)cc2)n1	5	-6	3	2	.	.
N#CC1=C2SCC(O)(c3ccccc3)N2C(=O)CC1c1ccccc1F (stereo unspecified)	-23	10	6	11	.	.
CCCn1c(N/N=C(C)\C=C\c2ccccc2)nc2c1c(=O)[nH]c(=O)n2C	.	.	44*	.	-20	3
Cc1cccc(OCCSc2nc(N)cc(N)n2)c1	2	-7	42*	14	8	0
CC1(C)Cc2c(c(N3CCOCC3)nc3sc4c(NN)ncnc4c23)CS1	26	9	33*	12	-7	3
Cc1cc(NN)nc(NS(=O)(=O)c2ccccc2)n1	1	7	35*	-7	4	-4
O=S(=O)(N[C@H](CO)Cc1ccccc1)c1ccc(Br)cc1F	-13	-3	.	2	.	.
Nc1nncn1C(=O)c1cccs1	-9	-1	40*	0	49*	-5
CCN(CC)S(=O)(=O)c1ccc(C(=O)NCC(=O)NCCCc2ccccc2)cc1	4	-5	3	-1	.	.
Cc1nnc(NC(=O)CSc2nc3[nH]ncc3c(=O)[nH]2)s1	-4	-5	18	-3	.	.
Cc1ccccc1/C=N/n1c(COc2ccccc2)n[nH]c1=S	-1	-1	13	15	.	.
COc1ccc(Br)cc1/C=N/N1C(=O)CSC1=S	-5	-1	21	-7	.	.
CCOc1ccc(NC(=S)c2ccc3ccccc3n2)cc1	3	-5	41*	47	-30	-5
COc1ccccc1N1C(=NC(=O)CCc2ccccc2)SC2CS(=O)(=O)CC21 (stereo unspecified)	-12	-4	-8	7	.	.
Cc1ccc(NC(=S)NC(=O)C2CCCCC2)c(Br)c1	0	8	.	4	.	.
NS(=O)(=O)c1ccc(CCNC(=O)c2ccc[nH]c2=S)cc1	-10	-2	43*	31	7	-9

Screens (PubChem)
